Hits are enriched below; roughly 2.1% of the tested compounds scored in any of these assays.
MEKK2mut PB1 HTS = MEK5 binding signal on mutant MEKK2 PB1, primary screen, biochemical, multiplex bead flow cytometry, Alexa488-MEK5 | Alexa488-MEK5 binding to MEKK2 mutant | percent response, % at 10 µM | 0.35% of 290,000 active; in the data active = percent response above about 24%, passing the limit was not always enough
MEKK2 WT-MEK5 = modulators of MEK5 binding to wildtype MEKK2, primary screen, biochemical, multiplex bead flow cytometry, Alexa488-MEK5; Alexa488-MEK5 binding to MEKK2 WT; actives lie on both sides; binding response (% of control), % at 10 µM; 1.1% of 290,000 active; in the data active = binding response below about 67% or above about 130%
GSK3beta inhib = human GSK3beta kinase inhibitors, primary screen, biochemical, cell-free homogeneous, HTS. Glycogen synthase kinase-3 beta (Homo sapiens), P49841. GST-GSK3beta kinase, ADP-Glo luminescence, 60 min; hits give low values. activity score (negative = inhibition), % at 10 µM. 0.038% of 300,000 active;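 active = more than half of replicate wells score below -50%, meaning over 50% inhibition versus plate controls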
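Test system: GST-tagged human GSK3beta kinase, cell-free; evaluation: activity score scaled between in-plate DMSO and GW8510 controls; measured by: ADP-Glo luminescence; incubation: 60 min reaction, RT; benchmarks: DMSO and 20 µM GW8510; reagent: peptide substrate plus 25 µM ATP (final); medium: Tris/MgCl2 kinase buffer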
MEKK3 PB1 HTS = modulators of MEKK3-MEK5 PB1 binding, primary screen, biochemical, wildtype MEKK3, multiplex bead flow cytometry, Alexa488-MEK5 | bead-based flow cytometry, Alexa488-MEK5 binding to MEKK3; actives lie on both sides; 0 = blocked by unlabeled MEK5, 100 = vehicle | 1.4% of 290,000 active | binding response (% of control), % at 10 µM | AID 1529, 2009;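 active = binding response more than 3 SD above or below the average of its plate-row segment, actives on both sides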;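 also: Alexa488 bead fluorescence after subtracting the streptavidin-only scavenger bead signal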
STK33 kinase inh = inhibitors of purified STK33 kinase, primary screen, biochemical, ADP-Glo luminescence, homogeneous, cell-free; Serine/threonine-protein kinase 33 (Homo sapiens), Q9BYT3; inhibition, % at 10 µM; 0.073% of 320,000 active; AID 2661, 2010; MBP phosphorylation;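 active = inhibition at or above 25%, using the most active replicate where run in duplicate; inactive = inhibition below 25%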
Target sequence (Q9BYT3 whole entry, looked up): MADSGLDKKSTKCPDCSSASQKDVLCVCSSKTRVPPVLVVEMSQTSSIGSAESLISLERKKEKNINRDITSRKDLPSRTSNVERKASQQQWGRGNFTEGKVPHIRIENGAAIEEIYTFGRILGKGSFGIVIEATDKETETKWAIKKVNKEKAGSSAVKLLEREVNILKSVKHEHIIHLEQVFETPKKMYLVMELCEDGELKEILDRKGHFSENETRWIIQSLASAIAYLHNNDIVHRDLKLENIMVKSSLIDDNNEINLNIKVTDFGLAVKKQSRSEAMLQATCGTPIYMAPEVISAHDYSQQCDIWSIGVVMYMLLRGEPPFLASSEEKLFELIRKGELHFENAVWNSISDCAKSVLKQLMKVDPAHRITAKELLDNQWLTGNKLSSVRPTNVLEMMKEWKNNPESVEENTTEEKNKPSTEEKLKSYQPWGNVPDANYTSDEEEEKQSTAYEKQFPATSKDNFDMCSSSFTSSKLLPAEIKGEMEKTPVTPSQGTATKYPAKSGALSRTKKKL
GSK3 alpha inh = blockers of GSK3A enzyme activity – biochemical, luminescence, cell-free homogeneous, HTS, primary screen; Glycogen synthase kinase-3 alpha (Homo sapiens), P49840; GSK-3 alpha kinase, ADP-Glo luminescence, 60 min; inhibition, % at 10 µM; 0.1% of 320,000 active; AID 2650, 2010;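 active = more than half of replicates show inhibition above 20%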;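 also: GST-tagged GSK-3 alpha with peptide substrate and 25 µM ATP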
MEKK2wt confirm = modulators of MEK5 binding to wildtype MEKK2, confirmation, biochemical, single concentration, multiplex bead flow cytometry; shares compounds with MEKK3 PB1 HTS; Alexa488-MEK5 binding to MEKK2 WT; actives lie on both sides; binding response (% of control), % at 10 µM; 2.4% of 5,900 active; AID 1892, 2009; in the data active = binding response below about 16% or above about 210%; inactive = in between
MEKK2mut-MEK5 = mutant MEKK2 PB1-MEK5 binding signal retest – biochemical, single concentration, multiplex bead flow cytometry, confirmation; shares compounds with MEKK3 PB1 HTS; Alexa488-MEK5 binding to MEKK2 mutant; percent response, % at 10 µM; 2% of 5,900 active; AID 1893, 2009; in the data active = percent response mostly above about 71%, no sharp cut-off; inactive = mostly below about 38%;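 also: higher means compound restores mutant binding toward wildtype level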
MEKK3-MEK5 inh = MEKK3 wild-type PB1 binding to MEK5, inhibitors, confirmation, biochemical, bead multiplex flow cytometry, single concentration, wildtype; binding response (% of control), % at 10 µM; 1.8% of 5,900 active; shares compounds with MEKK3 PB1 HTS; Alexa488-MEK5 binding to MEKK3; hits give low values;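 active = binding response below 72% of control, or above a set upper limit, though filed actives all read lower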;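 also: lower values mean stronger disruption of MEK5 binding to MEKK3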
Of the large screens only hits and unclear results are named; the others gave an inactive call (follow-up assays come after a bar, where shown); [ ] = dose if it differs, or a comment.

CCOC(=O)C1CCN(C(=O)c2c(-c3c(F)cccc3Cl)noc2C)CC1	MEKK3 PB1 HTS 127.0 | MEKK2wt confirm inactive | MEKK2mut-MEK5 inactive | MEKK3-MEK5 inh inactive
CCOC(=O)Cc1csc(NC(=O)c2c(O)c3ccccc3n(CC(C)C)c2=O)n1	MEKK3 PB1 HTS 73[inhibitor] | MEKK2wt confirm inactive | MEKK2mut-MEK5 inactive | MEKK3-MEK5 inh inactive
CCCCOc1ccc(CSCCN)cc1Cl	MEKK2 WT-MEK5 169.0, MEKK3 PB1 HTS 128.0 | MEKK2wt confirm inactive | MEKK2mut-MEK5 inactive | MEKK3-MEK5 inh inactive
O=S(=O)(Nc1nc2ccccc2nc1Nc1ccc(N2CCOCC2)cc1)c1cc(Cl)ccc1Cl	MEKK3 PB1 HTS 150 | MEKK2wt confirm inactive | MEKK2mut-MEK5 inactive | MEKK3-MEK5 inh inactive
CC(C)NS(=O)(=O)c1ccc(CCC(=O)N2CCCCC2)cc1	none
O=c1c(/C=C(\O)c2ccc(F)cc2)nc2ccccc2n1-c1ccccc1	MEKK2 WT-MEK5 45[inhibitor] | MEKK2wt confirm inactive | MEKK2mut-MEK5 inactive | MEKK3-MEK5 inh inactive
Cc1ccc2nc(SCC(=O)c3ccc(O)cc3O)[nH]c2c1	none
NC(=O)c1ccc(N=Cc2c(O)ccc3ccccc23)cc1	none (no result: MEKK2mut PB1 HTS, MEKK2 WT-MEK5, MEKK3 PB1 HTS)
CN(C(=O)C1CCN(S(=O)(=O)c2ccccc2[N+](=O)[O-])CC1)C1CCCCC1	none (no result: MEKK2mut PB1 HTS, MEKK2 WT-MEK5, GSK3beta inhib, MEKK3 PB1 HTS)
COc1ccc(C(CCN2CCOCC2)c2c(OC)cc(OC)c3c(C)cc(=O)oc23)cc1 (stereo not given)	MEKK2 WT-MEK5 151 | MEKK2wt confirm inactive | MEKK2mut-MEK5 inactive | MEKK3-MEK5 inh inactive
COc1ccc(C)cc1S(=O)(=O)N1CCCCCC1	MEKK3 PB1 HTS 129 | MEKK2wt confirm inactive | MEKK2mut-MEK5 inactive | MEKK3-MEK5 inh inactive
CCc1sc(-c2c(C#N)c(N)nc3c2CCCCCC3)cc1[N+](=O)[O-]	MEKK2 WT-MEK5 1.0[inhibitor], MEKK3 PB1 HTS 1.0[inhibitor] | MEKK2wt confirm inactive | MEKK2mut-MEK5 inactive | MEKK3-MEK5 inh inactive
CC(C)(C)c1cc(C(c2cccnc2)N2CCN(CCO)CC2)cc(C(C)(C)C)c1O (stereo not given)	none
O=C(CN1N=C(c2ccccc2)CCC1=O)NCc1ccco1	none
CC1=C(C)C(OCCBr)N(c2cc(O)c(Cl)cc2F)C1=O (stereo not given)	none
COC(=O)c1ccc2c(c1)C(C)(C)C(/C=C/c1ccc(OC)c(OC)c1OC)=[N+]2C	none
Cc1ccc(S(=O)(=O)N2CCN(c3nc(CN4CCCC4)nc4sc(C)c(C)c34)CC2)cc1	none (no result: MEKK2mut PB1 HTS, MEKK2 WT-MEK5, GSK3beta inhib, MEKK3 PB1 HTS)
CC(C)(C)c1ccc(C(O)CCCN2CCC(C(O)(c3ccccc3)c3ccccc3)CC2)cc1 (stereo not given)	MEKK2mut PB1 HTS 24, MEKK2 WT-MEK5 212 | MEKK2wt confirm inactive | MEKK2mut-MEK5 inactive | MEKK3-MEK5 inh inactive
Cc1ccc(CC(=O)Nc2nccs2)cc1C	none
CC(C)[C@@H](NC(=O)C1CCN(C(=O)[C@@H]2CCCN2C(=O)OC(C)(C)C)CC1)C(=O)NCc1ccc(F)cc1	none
O=C(Nc1ccc(N2CCOCC2)c(C(=O)O)c1)c1ccco1	none (no result: GSK3beta inhib, STK33 kinase inh, GSK3 alpha inh)
Cn1cc(CN2CCCC(C(=O)c3ccc(-c4ccccc4)c(F)c3)C2)cn1 (stereo not given)	none

Assay outcomes as filed in PubChem BioAssay.
